The source made the active and inactive calls. No cut-off for these calls is given here.
Experiments:
[1] = tested on: HepG2; assay: Induction of apoptosis in human HepG2 cells assessed as viable cells at 1 uM after 48 hrs by annexin V/propidium iodide staining-based flow cytometry (reference value: 89.8%); type: functional; details: HepG2, 48 h, read-out: Activity
[2] = tested on: HCT-116; assay: Induction of apoptosis in human HCT116 cells assessed as late apoptotic cells at 0.5 uM after 24 hrs by annexin V/propidium iodide staining-based flow cytometry (reference value: 1.71%); type: functional
Summary of the method: (§1)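 HCT116 cells treated with compound or DMSO for 24 or 48 h, trypsinized, washed twice in PBS and dual-stained with annexin-V and PI. Analysed by flow cytometry: early apoptotic cells scored as annexin-V+/PI−, late apoptotic cells as annexin-V+/PI+.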

[3] = tested on: HepG2; assay: Antimitotic activity in human HepG2 cells assessed as demolishment of microtubule at 0.5 uM after 24 hrs by DAPI staining-based immmunofluorescence assay; type: functional, cell-based
Summary of the method: (§2)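 HepG2 cells seeded in 6-well plates and treated with compound. Fixed in 4% paraformaldehyde, permeabilized with 0.5% Triton X-100 in PBS, blocked 30 min in 5% goat serum at room temperature. Stained with monoclonal anti-α-tubulin 1 h at room temperature, then fluorescent secondary antibody, nuclei labelled with DAPI. Viewed by fluorescence microscopy.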

[4] = tested on: HepG2; assay: Induction of apoptosis in human HepG2 cells assessed as late apoptotic cells at 1 uM after 48 hrs by annexin V/propidium iodide staining-based flow cytometry (reference value: 3.74%); type: functional
[5] = tested on: HepG2; assay: Antimitotic activity in human HepG2 cells assessed as inhibition of microtubule formation at 0.2 uM after 24 hrs by DAPI staining-based immmunofluorescence assay; type: functional, cell-based; summary of the method: as §2
[6] = tested on: HepG2; assay: Induction of apoptosis in human HepG2 cells assessed as necrotic cells at 1 uM after 24 hrs by annexin V/propidium iodide staining-based flow cytometry (reference value: 1.59%); type: functional
[7] = tested on: HCT-116; assay: Induction of apoptosis in human HCT116 cells assessed as early apoptotic cells at 1 uM after 48 hrs by annexin V/propidium iodide staining-based flow cytometry (reference value: 2.83%); type: functional; summary of the method: as §1
[8] = tested on: HepG2; assay: Induction of apoptosis in human HepG2 cells assessed as late apoptotic cells at 0.5 uM after 24 hrs by annexin V/propidium iodide staining-based flow cytometry (reference value: 3.74%); type: functional
[9] = tested on: HUVEC; assay: Antimigratory activity against HUVEC at 500 nM after 24 hrs by phase contrast microscopy; type: functional, cell-based; details: Homo sapiens
Summary of the method: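 HUVEC monolayers grown overnight in 6-well plates, scratched with pipet tips, washed twice with PBS, then given fresh EBM2 with vehicle or compound. Imaged by phase contrast at 0 and 24 h (100×). Migrated cells counted manually in 3 separate fields; mean ± SD from three fields.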

[10] = tested on: HepG2; assay: Induction of apoptosis in human HepG2 cells assessed as early apoptotic cells at 0.5 uM after 48 hrs by annexin V/propidium iodide staining-based flow cytometry (reference value: 0.87%); type: functional
[11] = tested on: HUVEC; assay: Antivascular activity against HUVEC assessed as inhibition of tube formation after 8 hrs by Matrigel assay; type: functional, cell-based; details: Homo sapiens
Summary of the method: (§3)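 Wells of prechilled plates coated with Matrigel and solidified 45 min at 37 °C. HUVECs (1 × 10^4) in EBM-2 containing compound (125-500 nM) seeded onto the gel and incubated 8 h at 37 °C. Capillary networks photographed at 100×; tubule numbers and line lengths counted manually.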

[12] = tested on: HepG2; assay: Cell cycle arrest in human HepG2 cells assessed as accumulation at G1 phase at 0.5 uM after 24 hrs by flow cytometry (reference value: 62.74%); type: functional
[13] = Antiproliferative activity against human doxorubicin-resistant MCF7 cells after 48 hrs by MTT assay; type: functional, cell-based; details: MCF7, 48 h
Summary of the method: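 MCF-7/ADR (doxorubicin-resistant) and A549/T (taxol-resistant) cells in RPMI-1640 with 10% FBS and penicillin/streptomycin. Log-phase cells at 40,000-50,000 cells/mL exposed to graded concentrations for 48 h. MTT 3 h, DMSO solubilization, absorbance 570 nm. IC50 from percent growth versus untreated control; mean ± SEM of ≥3 independent experiments.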

[14] = tested on: HCT-116; assay: Cell cycle arrest in human HCT116 cells assessed as accumulation at S phase at 1 uM after 24 hrs by flow cytometry (reference value: 25.66%); type: functional
[15] = tested on: HCT-116; assay: Cell cycle arrest in human HCT116 cells assessed as accumulation at G1 phase at 0.2 uM after 24 hrs by flow cytometry (reference value: 53.98%); type: functional
[16] = tested on: HepG2; assay: Cell cycle arrest in human HepG2 cells assessed as accumulation at S phase at 0.5 uM after 24 hrs by flow cytometry (reference value: 23.97%); type: functional
[17] = tested on: HepG2; assay: Cell cycle arrest in human HepG2 cells assessed as accumulation at G2/M phase at 0.5 uM after 24 hrs by flow cytometry (reference value: 11.29%); type: functional
[18] = tested on: A549; assay: Resistance ratio, ratio of IC50 for human taxol-resistant A549 cells to IC50 for human A549 cells; type: functional
Summary of the method: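 MTT assay: log-phase cells at 40,000-50,000 cells/mL in RPMI-1640 with 10% FBS, exposed to graded concentrations for 48 h, then MTT 3 h, DMSO solubilization, absorbance at 570 nm. IC50 from growth versus untreated control, at least three independent experiments. Ratio = resistant-line IC50 / parental-line IC50.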

[19] = tested on: A549; assay: Antiproliferative activity against human A549 cells after 48 hrs by MTT assay; type: functional, cell-based; details: A549, 48 h
Summary of the method: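 HCT116, HepG2, SMMC-7721, SK-OV-3 and A2780s grown in DMEM; A549 and MCF-7 in RPMI-1640; all with 10% FBS and penicillin/streptomycin at 37 °C, 5% CO2. Log-phase cells at 40,000-50,000 cells/mL treated with graded concentrations for 48 h. MTT 3 h, DMSO solubilization, A570. IC50 from percent growth versus untreated control; mean ± SEM of ≥3 independent dose-response experiments.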

[20] = tested on: HUVEC; assay: Antivascular activity against HUVEC assessed as aggregation of cells in small clumps at 250 to 500 nM after 8 hrs by Matrigel assay; type: functional, cell-based; details: Homo sapiens; summary of the method: as §3
[21] = tested on: HCT-116; assay: Induction of apoptosis in human HCT116 cells assessed as early apoptotic cells at 0.2 uM after 48 hrs by annexin V/propidium iodide staining-based flow cytometry (reference value: 2.83%); type: functional; summary of the method: as §1
[22] = tested on: HCT-116; assay: Induction of apoptosis in human HCT116 cells assessed as viable cells at 0.2 uM after 48 hrs by annexin V/propidium iodide staining-based flow cytometry (reference value: 92%); type: functional; details: HCT-116, 48 h, read-out: Activity
[23] = Antiproliferative activity against human HCC827 cells after 48 hrs by MTT assay; type: functional, cell-based; details: HCC827, 48 h
[24] = tested on: HCT-116; assay: Induction of apoptosis in human HCT116 cells assessed as viable cells at 0.5 uM after 48 hrs by annexin V/propidium iodide staining-based flow cytometry (reference value: 92%); type: functional; details: HCT-116, 48 h, read-out: Activity
[25] = tested on: HUVEC; assay: Antiproliferative activity against HUVEC after 48 hrs by MTT assay; type: cell-based; details: Homo sapiens
Summary of the method: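 HUVECs isolated from umbilical cord veins and grown in EBM-2 with growth factors at 37 °C, 5% CO2. Log-phase cells at 40,000-50,000 cells/mL exposed to a compound dilution series for 48 h. MTT added for 3 h, formazan dissolved in DMSO, absorbance read at 570 nm. IC50 taken from percent growth versus untreated control.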

With `CCOc1ccc(-c2nc(N)sc2-c2cc(OC)c(OC)c(OC)c2)cc1` the viability at 1 µM [1] was 25.9%, the Activity [2] was 10.8% and the Activity [3] was “Active”. For the same molecule, the Activity [4] was 2.67%, the Activity [5] was “Active” and the Activity [6] was 0.79%. The Activity [7] was 43.1%, the Activity [8] was 7.86% and the Activity [9] was “Active”. For the same molecule, the Activity [10] was 65.3%, the Activity [11] was “Dose-dependent effect” and the Activity [12] was 30.08%. The IC50 [13] was 190 nM, the Activity [14] was 7.71% and the Activity [15] was 29.2%. For the same molecule, the Activity [16] was 7.29%, the Activity [17] was 62.63% and the “Ratio IC50” value [18] was 0.51. For the same molecule, the IC50 [19] was 84 nM, the Activity [20] was “Active” and the Activity [21] was 40.2%. For the same molecule, the viability at 0.2 µM [22] was 31.1%, the IC50 [23] was 97 nM and the viability at 0.5 µM [24] was 29.1%. It also gave an IC50 [25] of 40.2 nM.

From ChEMBL document CHEMBL3596186, “Synthesis and biological evaluation of diarylthiazole derivatives as antimitotic and antivascular agents with potent antitumor activity” (Bioorg Med Chem, 2015)
